Assay outcomes as filed in PubChem.
Sampled rows, rich in hits. Any-hit rate of the full collection: about 2.3%.
TAAR1 agonist: human TAAR1 agonists, primary screen, Fluo-8 calcium fluorescence, CHO RD-HGA16 cells; Trace amine-associated receptor 1 (Homo sapiens), Q96RJ0; vehicle wells 0%, saturating PEA agonist 100%; activation, % at 3 µM; 360,000 compounds, 0.99% hits;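 active = activation above the mean activation of all test compounds in the run plus 3 SD, cut at about 38% in these data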
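Signal – calcium-sensitive Fluo-8 signal, excitation 470-495, emission 515-575 nm · System – RD-HGA16 (CHO) cells co-expressing Gα16 and hTAAR1 · Incubation – 17-24 h seeding, 75 min 37 °C dye, 30 min RT · Compound dosing – 3 µM single concentration · Repeats – no replicates (n 1)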
OXTR agonist: human OXTR agonists, primary screen, fluorescence, CHO-OTR cells, Fluo-8 calcium; Oxytocin receptor (Homo sapiens), P30559; Fluo-8 calcium fluorescence; normalized: DMSO 0%, oxytocin 100%; activation, % at 3 µM; 320,000 compounds, 0.32% hits;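 active = activation above the mean of all tested compounds plus 3 SD, cutoff set per screening run, cut at about 20% in these data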;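 note: peak over basal fluorescence ratio from a 100 s FLIPR kinetic read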
Target sequence (P30559 whole entry, looked up): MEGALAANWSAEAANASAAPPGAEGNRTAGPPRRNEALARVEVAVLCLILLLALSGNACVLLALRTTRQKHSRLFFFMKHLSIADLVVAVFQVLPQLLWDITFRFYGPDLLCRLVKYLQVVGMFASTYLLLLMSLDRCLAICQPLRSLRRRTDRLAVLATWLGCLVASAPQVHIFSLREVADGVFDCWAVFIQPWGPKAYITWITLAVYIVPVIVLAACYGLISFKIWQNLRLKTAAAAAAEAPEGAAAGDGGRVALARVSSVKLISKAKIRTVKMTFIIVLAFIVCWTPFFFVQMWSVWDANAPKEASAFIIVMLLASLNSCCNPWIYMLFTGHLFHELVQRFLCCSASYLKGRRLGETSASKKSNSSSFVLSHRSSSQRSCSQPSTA
V1aR counter: agonists of human V1a receptor, primary screen, counter-screen for OXTR agonist project, fluorescence, CHO-V1R cells; Fluo-8 calcium fluorescence, agonist mode; 0% DMSO, 100% 3 nM vasopressin; activation, % at 3 µM; 320,000 compounds, 0.25% hits;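 active = activation above the mean activation of all tested compounds plus 3 SD, per screening run, cut at about 20% in these data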;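 note: signal is peak over basal fluorescence ratio across a 100 second FLIPR read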
OXTR potentiator: human OXTR potentiators, primary screen, fluorescence, CHO-OTR cells, Fluo-8 calcium | Oxytocin receptor (Homo sapiens), P30559 | Fluo-8 calcium fluorescence, potentiator mode; 0% = oxytocin EC15, 100% = EC100 | activation, % at 3 µM | 320,000 compounds, 0.061% hits;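 active = activation above that plate's cutoff, the mean activation of tested compounds plus 3 SD, cut at about 6.6% in these data, passing the limit was not always enough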;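 note: 100% uses oxytocin at 75 nM as the full agonist control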
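assay system = CHO-OTR cells, human receptor | schedule = compound 6 min at room temperature before oxytocin, 100 s read | detection = Fluo-8 intracellular calcium fluorescence, ex 470-495, em 515-575 nm | evaluation = normalized max/min fluorescence ratio, % activation | control set = EC15 oxytocin alone as 0%, 75 nM oxytocin (EC100) as 100%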
TAAR1 antagonist: human TAAR1 antagonists, primary screen, Fluo-8 calcium fluorescence, CHO RD-HGA16 cells | Trace amine-associated receptor 1 (Homo sapiens), Q96RJ0 | antagonist | inhibition, % at 3 µM | 360,000 compounds, 1.5% hits | AID 624466, 2012;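 active = inhibition above a per-plate cutoff, the mean inhibition of test compounds on that plate plus 3 SD, cut at about 49% in these data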;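 note: 0% = DMSO plus EC80 beta-PEA response and 100% = DMSO alone without agonist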
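System: CHO RD-HGA16 cells bearing hTAAR1. Reagent: EC80 β-phenethylamine stimulus. Schedule: seeding 17-24 h prior, 75-min 37 °C, 30-min RT dye loading. Signal: Fluo-8 intracellular calcium dye fluorescence, real-time kinetic reads. Read-out: % inhibition from peak post-agonist over basal fluorescence ratio. Benchmarks: vehicle wells and EC80 agonist wells. Replicates: n of 1.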
TAAR1 ag conf: human TAAR1 agonists, retest of hits, confirmation, Fluo-8 calcium fluorescence, CHO RD-HGA16 cells | 2,400 compounds, 82% hits | scaled: DMSO 0%, maximal phenethylamine 100% | AID 651783, 2012 | shares compounds with TAAR1 agonist | activation, % at 3 µM;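 active = activation above a cutoff set at the run's mean compound activation plus 3 SD, cut at about 39% in these data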
Ga16 ag counter: nonselective calcium mobilization agonists, CHO-Ga16 cells, counter-screen for hTAAR1 agonist project, cell-based, fluorescence, CHO-Ga16 parental line; shares compounds with TAAR1 agonist; Fluo-8 calcium fluorescence; normalized to maximal ATP response, DMSO zero; activation, % at 3 µM; 2,400 compounds, 50% hits;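 active = activation above the run cutoff, the mean activation over all tested wells plus 3 SD, cut at about 12% in these data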;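 note: 0% = DMSO wells and 100% = maximal ATP response on the peak over basal ratio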
TAAR1 desensitize: TAAR1 desensitization by agonist hits, confirmation, counter-screen for TAAR1 agonist project, cell-based, fluorescence, tachyphylaxis; shares compounds with TAAR1 agonist; CHO RD-HGA16 hTAAR1, Fluo-8 calcium, beta-PEA response inhibition; inhibition, % at 3 µM; 2,400 compounds, 46% hits; AID 651951, 2012;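 active = inhibition above the run cutoff, the mean inhibition of all test compounds plus 3 SD, cut at about 49% in these data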;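 note: beta-PEA stimulus applied at its EC80; loss of beta-PEA calcium signal after compound pretreatment read as receptor desensitization; 0% = DMSO with beta-PEA at EC80 and 100% = DMSO alone without agonist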
Ga16 antag count: inhibition of ATP-evoked calcium response in CHO-Ga16 cells, counter-screen for TAAR1 agonist project, cell-based, fluorescence; CHO-Ga16 ATP-induced calcium, Fluo-8 fluorescence; inhibition, % at 3 µM; 2,400 compounds, 39% hits; AID 651952, 2012; shares compounds with TAAR1 agonist;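 active = inhibition above the plate's mean compound inhibition plus 3 SD, computed per plate, cut at about 22% in these data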;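 note: 0% = EC80 ATP with DMSO and 100% = DMSO wells without ATP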
The depositor's hits bear a star.

Results for C/C(NCCc1ccccc1)=C1/CCOC1=O ?
TAAR1 agonist: 91*; TAAR1 antagonist: 90*; TAAR1 ag conf: 98*; Ga16 ag counter: 0; TAAR1 desensitize: 88*; Ga16 antag count: 3

Results for COCCn1c(=S)[nH]c2cc(C(=O)NC3CCCC(C)C3C)ccc2c1=O (stereo unspecified) ?
TAAR1 agonist: 2; TAAR1 antagonist: -22

Results for Cc1cccc(CN2CCCC(C(=O)Nc3ccc(-c4cscn4)cc3)C2)c1 (stereo unspecified) ?
TAAR1 agonist: 8; TAAR1 antagonist: -2

What do the screens show for `CC(C)(C)c1ccc(C2(C)NC(=O)N(CC(=O)NCc3cccs3)C2=O)cc1` (stereo unspecified)?
TAAR1 agonist: 5; OXTR agonist: -1; V1aR counter: 2; OXTR potentiator: -5; TAAR1 antagonist: -22

What do the screens show for `CCCOc1ccc(OC(=O)c2ccc(Br)o2)cc1`?
TAAR1 agonist: 137*; OXTR agonist: 42*; V1aR counter: 64*; OXTR potentiator: -24; TAAR1 antagonist: 102*; TAAR1 ag conf: 115*; Ga16 ag counter: 95*; TAAR1 desensitize: 85*; Ga16 antag count: 79*

What do the screens show for `CN(C)S(=O)(=O)c1ccc(C(=O)NCC(=O)N/N=C/c2ccccc2)cc1`?
OXTR agonist: 0; V1aR counter: 1; OXTR potentiator: -7; Ga16 ag counter: 1; Ga16 antag count: 5

Results for COc1ccc(C(=O)Nc2ccc(N3CCOCC3)cc2)cc1S(=O)(=O)N1CCOCC1 ?
TAAR1 agonist: 1; TAAR1 antagonist: -20

Results for CCOC(=O)c1cccc(S(=O)(=O)N(CCO)Cc2cc3cc(OC)ccc3[nH]c2=O)c1 ?
OXTR agonist: 0; V1aR counter: 0; OXTR potentiator: 2

Results for CCOc1ccc(-c2c(C(=O)N/N=C/c3ccccc3)nnn2-c2nonc2N)cc1 ?
TAAR1 agonist: 51*; OXTR agonist: -2; V1aR counter: -1; OXTR potentiator: -6; TAAR1 antagonist: -15; TAAR1 ag conf: 43*; Ga16 ag counter: 30*; TAAR1 desensitize: 13; Ga16 antag count: 15

Results for CC(=C/c1ccccc1)/C=N/n1cnnc1 ?
TAAR1 agonist: 96*; OXTR agonist: 11; V1aR counter: 0; OXTR potentiator: -17; TAAR1 antagonist: 25; TAAR1 ag conf: 37; Ga16 ag counter: 59*; TAAR1 desensitize: 19; Ga16 antag count: 17

What do the screens show for `COc1cc(CN2CCC(C(=O)NC(c3ccc(F)cc3)c3ccc4ccccc4n3)CC2)cc(OC)c1` (stereo unspecified)?
TAAR1 agonist: 14; TAAR1 antagonist: -7
